Assay results collected from several papers.
Lines come from different studies, so protocols differ.
Target: Tyrosine-protein kinase receptor TYRO3 (TYRO3, Homo sapiens, UniProt Q06418)
Residues used in one study (Q06418 41-890): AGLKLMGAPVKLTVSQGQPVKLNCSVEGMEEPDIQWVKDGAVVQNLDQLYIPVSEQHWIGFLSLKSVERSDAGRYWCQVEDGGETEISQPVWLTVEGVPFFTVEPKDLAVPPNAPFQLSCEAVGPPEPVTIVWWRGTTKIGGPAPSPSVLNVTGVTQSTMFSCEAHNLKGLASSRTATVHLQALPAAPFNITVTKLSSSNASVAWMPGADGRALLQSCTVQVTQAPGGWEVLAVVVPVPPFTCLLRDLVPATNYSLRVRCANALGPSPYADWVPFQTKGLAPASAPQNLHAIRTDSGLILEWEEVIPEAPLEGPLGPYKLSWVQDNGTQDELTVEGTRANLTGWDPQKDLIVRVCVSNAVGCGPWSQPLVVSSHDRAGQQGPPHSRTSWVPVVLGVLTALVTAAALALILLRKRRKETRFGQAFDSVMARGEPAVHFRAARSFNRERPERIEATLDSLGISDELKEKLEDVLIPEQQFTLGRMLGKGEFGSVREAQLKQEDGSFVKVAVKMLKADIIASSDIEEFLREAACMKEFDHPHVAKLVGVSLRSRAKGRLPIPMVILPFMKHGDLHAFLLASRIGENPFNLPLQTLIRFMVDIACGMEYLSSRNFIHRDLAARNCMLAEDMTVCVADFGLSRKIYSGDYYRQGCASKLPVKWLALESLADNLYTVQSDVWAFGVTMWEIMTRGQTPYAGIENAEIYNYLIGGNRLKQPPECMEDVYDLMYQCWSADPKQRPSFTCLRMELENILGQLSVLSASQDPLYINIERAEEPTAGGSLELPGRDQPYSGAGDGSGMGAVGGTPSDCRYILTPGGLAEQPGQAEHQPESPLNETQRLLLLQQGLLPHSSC

Cn1c2c(c3ccc(Cl)c(Cl)c31)C(C#N)C1(CCN(C(=O)OC(C)(C)C)CC1)NC2=O (racemic)  ΔTm (thermal stability, DSF; 10 µM): 0 °C
Cc1cc(NC(=O)c2cccc3cc(-c4cccc5[nH]nc(N)c45)ccc23)ccc1F  activity vs control (enzyme activity, inhibitor; 0.1 µM): 99%
CN1CC(Oc2cnc(C#N)cc2-c2ccn3nc(NC(=O)C4CC4)cc3c2)C1  inhibition (enzyme activity, inhibitor; 1 µM): -2%
Cc1ccc(C(=O)NCc2ccsc2)cc1C#Cc1cn(C(C)C)c2ncnc(N)c12  activity vs control (enzyme activity, inhibitor; 1 µM): 89%
CC(C)c1ccc(NC(=O)c2cccs2)c(-c2nc3ccccc3[nH]c2=O)c1  activity vs control (enzyme activity, inhibitor; 1 µM): 103%
COc1cc(Cl)c(C(=O)N[C@@H](CN[C@H]2CC[C@@H](N)CC2)Cc2ccc(C#N)cc2)cc1-c1ccc(CN[C@H](C)c2ccc(C)cc2)o1  remaining activity (enzyme activity, inhibitor; 1 µM): 85%
CCCCN(CCCC)C(=O)CN1C[C@@H](c2cc(OC)c3c(c2)OCO3)[C@H](C(=O)O)[C@H]1CC(C)(C)CCC  remaining binding (cell-free assay, competition with immobilised ligand; 1 µM): 97.1%
COc1cc2ncnc(Nc3ccc(Oc4ccccc4)cc3C)c2cc1OC  inhibition (enzyme activity, inhibitor; 1 µM): 70%
Nc1cnc(N2CCc3cc(S(=O)(=O)Nc4c(F)cc(Cl)cc4F)cc(N4CCCC4=O)c32)nc1  remaining binding (cell-free assay, competition with immobilised ligand; 1 µM): 100%
Cn1c2c(c3ccc(Cl)c(Cl)c31)C(C#N)C(C)(C)NC2=O (centres unmarked)  ΔTm (thermal stability, DSF; 10 µM): 0.5 °C
Cc1sc(C(=O)NC2COC2)cc1-n1cc(NC(=O)Nc2c(F)cccc2Cl)cn1  remaining activity (enzyme activity, inhibitor; 10 µM): 98.8%
O=C1Nc2ccc(Cl)cc2C1=Cc1cc(Cl)c(O)c(Cl)c1  remaining signal (cell-free assay; 0.5 µM): 94.9%
Cn1c2c(c3ccc(Cl)c(Cl)c31)C(C#N)C1(CCNCC1)NC2=O (racemic)  ΔTm (thermal stability, DSF; 10 µM): -0.4 °C
CC(C)(C)c1nc2c(s1)c1nc(N)ncc1c1ccc(NS(=O)(=O)c3c(F)cccc3F)c(F)c12  remaining activity (enzyme activity, inhibitor, radiometric; 1 µM): 91%
CC/C(=N\NC(=O)NCc1cccc(O)c1)c1ccc(O)c(C)c1O  inhibition (enzyme activity, inhibitor; 0.1 µM): 2.7%
CNC(=O)c1cc2c(Oc3ccc(NC(=O)C4(C(=O)Nc5ccc(F)cc5)CC4)cc3)ccnc2cc1OC  inhibition (enzyme activity, inhibitor, radiometric; 1 µM): 100%
CCCOc1ccc([C@@H]2[C@@H](C(=O)O)[C@H](c3ccc4c(c3)OCO4)CN2CC(=O)Nc2c(CC)cccc2CC)cc1  remaining binding (cell-free assay, competition with immobilised ligand; 1 µM): 94%
CCN(CC)CCNC(=O)c1c(C)[nH]c(/C=C2\C(=O)Nc3ccc(F)cc32)c1C  inhibition (cell-free assay; 10 µM): 95%
Cc1c(C(=O)O)cc(-c2ccc(C3CCNCC3)cc2)c2ccc(-c3ccc(C(F)(F)F)cc3)cc12  remaining binding (cell-free assay, competition with immobilised ligand; 1 µM): 100%
Cc1ccc(Nc2nccc(N(C)c3ccc4c(C)n(C)nc4c3)n2)cc1S(N)(=O)=O  inhibition (cell-free assay; 10 µM): 55%
Cc1ccc(C(=O)Nc2ccc(CN3CCN(C)CC3)c(C(F)(F)F)c2)cc1C#Cc1cnc2cccnn12  remaining signal (cell-free assay; 23.5 nM): 73%
CCS(=O)(=O)c1cc2cc(C[C@@](O)(CC(C)(C)c3ccc(F)cc3C(N)=O)C(F)(F)F)[nH]c2cn1  remaining binding (cell-free assay, competition with immobilised ligand; 1 µM): 92%
Cc1ccc(NC(=O)c2ccc(C)c(C(F)(F)F)c2)cc1C#Cc1nn(C2CCC(O)CC2)c2ncnc(N)c12 (centres unmarked)  remaining signal (cell-free assay; 10 µM): 2%
COCCOc1nc(-c2ccc(Cl)nc2)nc2c1CN(C(=O)c1ncn3ccccc13)CC2  remaining binding (cell-free assay, competition with immobilised ligand; 0.1 µM): 100%
CCCOc1ccc(OC)c(F)c1C(=O)c1ccc(C(=O)N[C@@H]2CNC[C@H]2NC(=O)c2ccc3[nH]ncc3c2)cc1  remaining activity (enzyme activity, inhibitor; 10 µM): 51%
Cc1nc(N2CC[C@@H](O)C2)ncc1-c1cc(C(F)(F)F)cc2[nH]ncc12  remaining binding (cell-free assay, competition with immobilised ligand; 1 µM): 66%
CNC(=O)c1cc(Oc2ccc(NC(=O)Nc3ccc(Cl)c(C(F)(F)F)c3)cc2)ccn1  remaining signal (cell-free assay; 0.5 µM): 91.7%
Cn1c2c(Cl)c(Cl)ccc2c2cc(N)[nH]c(=O)c21  ΔTm (thermal stability, DSF; 10 µM): 1.1 °C
COc1cccc(CNC(=O)c2nc3scc(COCc4ccc(C(=O)O)cc4)c3c(=O)[nH]2)c1  remaining binding (cell-free assay, competition with immobilised ligand; 1 µM): 100%
